Hck Nef HTS – inhibitors of Nef-activated human Hck kinase, primary screen, biochemical, Z-Lyte FRET, 384-well, Hck-YEEI. Tyrosine-protein kinase HCK (Homo sapiens), P08631. hit rate 0.68% among 220,000. AID 463187, 2010. inhibition, % at 20 µM. Recombinant Hck-YEEI plus Nef, Z-Lyte FRET kinase assay;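 active means Hck-Nef kinase inhibition above about 50%, limit read from the data; inactive means inhibition below that limit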;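 further: 0% = DMSO with Hck plus Nef and 100% = Hck alone without Nef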
TAG inh – inhibitors of triacylglycerol accumulation, primary screen, cell-based, uHTS, fluorescence, H9c2; H9c2 cells, Nile Red lipid (TAG) fluorescence; cells loaded with 200 µM oleic acid; inhibition, % at 12.5 µM; hit rate 0.66% among 230,000; AID 651582, 2012;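 active means pattern-corrected inhibition of lipid staining of at least 50% with the nuclear-stain viability signal not falling by more than 50%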;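 further: 0% = DMSO wells and 100% = triacsin C control wells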
MDM2 E3 inh – MDM2-luciferase reporter signal enhancers, primary screen, MDM2 E3 ligase inhibitor project, cell-based, luminescence, 1536-well | hit rate 0.11% among 210,000 | cell-based MDM2 ubiquitination luciferase reporter, 2 h; 0 = plate control, 100 = twice control, blank-subtracted | signal enhancement, % at 5 µM | E3 ubiquitin-protein ligase Mdm2 (Homo sapiens), Q00987;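 active means signal enhancement of 30% or more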;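 further: luminescence tracks abundance of the self-degrading MDM2-luciferase fusion protein; higher signal means inhibition of MDM2 E3 ligase activity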
Target sequence (Q00987 whole entry, looked up, the tested form may be a part): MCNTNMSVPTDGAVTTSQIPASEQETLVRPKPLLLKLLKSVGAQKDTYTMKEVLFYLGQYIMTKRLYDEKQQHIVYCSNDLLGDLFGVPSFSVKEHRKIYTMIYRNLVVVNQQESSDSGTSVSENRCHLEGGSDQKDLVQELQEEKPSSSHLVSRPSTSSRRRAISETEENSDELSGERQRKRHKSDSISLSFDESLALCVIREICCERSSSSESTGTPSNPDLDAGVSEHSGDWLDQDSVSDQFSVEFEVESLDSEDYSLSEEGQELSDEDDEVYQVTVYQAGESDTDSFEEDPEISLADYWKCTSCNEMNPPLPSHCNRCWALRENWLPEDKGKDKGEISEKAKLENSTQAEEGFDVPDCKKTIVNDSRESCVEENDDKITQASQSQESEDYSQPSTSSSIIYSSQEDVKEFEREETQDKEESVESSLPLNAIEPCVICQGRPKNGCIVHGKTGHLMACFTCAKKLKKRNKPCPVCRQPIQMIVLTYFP
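system = mammalian cells stably expressing self-ubiquitinating, self-degrading MDM2 E3–luciferase fusion | quantity = 2000 cells per well seeded | incubation = 4 h cell settling then 2 h compound exposure, 37 °C | signal = SteadyLite luminescence, 15 min reagent step | benchmarks = plate control and blank wells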
PERK inhibitor – block of dimerizer-induced PERK translation repression, primary screen, PERK inhibitor project, CHO PERK-DD cells, SEAP luminescence, HTS. Eukaryotic translation initiation factor 2-alpha kinase 3 (Homo sapiens), Q9NZJ5. CHO PERK-DD fusion, SEAP luminescence translation reporter. inhibition, % at 5.6 µM. hit rate 0.17% among 220,000;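 active means inhibition above the mean inhibition of all tested compounds plus 3 SD, set separately per screening campaign, cut at about 2.9% in these data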;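 further: PERK kinase domain activated by AP20187 dimerizer at 100 nM; 0% = DMSO with dimerizer and 100% = rapamycin at 8.4 µM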
PKD1 kinase inh – inhibitors of human PKD1 kinase, biochemical, fluorescence polarization. PKD1 kinase fluorescence polarization assay. inhibition, % (concentration not given with the values). hit rate 0.056% among 200,000. AID 797, 2007; in the data active means inhibition above about 50%
Rad51 HR inh – human RAD51 strand exchange inhibitors, primary screen, biochemical, fluorescence; inhibition, % at 10 µM; hit rate 0.085% among 200,000; hRad51 DNA strand exchange, fluorescence dequenching; AID 1385, 2008;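 active means inhibition above 40% at the single screening dose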;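 further: 0% = DMSO control wells and 100% = blanks with heterologous ssDNA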
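Material: human Rad51–ssDNA filaments; Probe or stimulus: labelled 47-mer dsDNA for strand exchange; Doses: single 10 µM dose; Incubation: 37 °C 15-min filament assembly, 30-min compound preincubation, 15-min exchange; Technique: FRET fluorescence dequenching, excitation 485 nm, emission 520 nm; Measure: Fluorescence-based percent inhibition, control- and blank-normalised; Benchmarks: plate control and blank wells.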
H9c2 TAG conf – triacylglycerol accumulation inhibitors, retest, confirmation, cell-based, single concentration, Nile Red fluorescence, H9c2 | hit rate 71% among 990 | inhibition, % at 12.5 µM | AID 651629, 2012 | shares compounds with TAG inh | H9c2 lipid accumulation; cells loaded with 200 µM oleic acid;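 active means mean inhibition across replicates of 40% or more; inactive means mean inhibition below 40%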;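 further: plate controls were DMSO only wells for no effect and Triacsin C treated wells for full effect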
* marks the source's active call; other numbers are inactive results; . = not tested or not shown; ! = not active in a repeat. A selection: hits, their analogues and other compounds. The true share with any hit is near 1.3%.

SMILES	Hck Nef HTS	TAG inh	MDM2 E3 inh	PERK inhibitor	PKD1 kinase inh	Rad51 HR inh	H9c2 TAG conf
Cc1cc(C)nc(N2CCCC(C(=O)NCc3ccccc3F)C2)n1 (stereo unspecified)	18.0	-2.2	-6.0	1.0	-3.4	.	.
C#CCOCCOCCOCCNc1nc(N2CCN(C(=O)[C@H](CCC(=O)O)n3cc(C(N)CC(C)C)nn3)CC2)nc(N2CCN(C(=O)[C@H](Cc3ccc(O)cc3)n3cc(C(N)[C@H](C)CC)nn3)CC2)n1 (stereo partly specified)	3.6	.	.	1.7	-8.6	.	.
CN(C)C(=O)CCc1ccc2c3c([nH]c2c1)[C@]1(C)[C@@H](C(=O)N2CCOCC2)C[C@H](CC(=O)NCCCn2ccnc2)C(=O)N1CC3	.	5.4	.	.	.	.	.
CC(=O)n1cc(N(C(=O)CCl)c2ccc([N+](=O)[O-])cc2)c2ccccc21	18.3	33.1	-8.2	-0.5	.	13.8	.
O=C(Nc1cccc(S(=O)(=O)NC2=NCCC2)c1)c1c(F)cccc1Cl	.	-20.4	.	.	.	.	.
CCCCNC(=O)c1cnc(Cc2c[nH]c3ccccc23)c(I)c1	.	65.5*	.	.	.	.	15.2
O=C(Nc1ccccc1N1CCCCC1)c1ncoc1-c1ccc(F)cc1	-0.3	54.6*	-14.4	0.5	-2.3	1.6	43.1*
O=C(NCCCn1ccnc1)c1nn2c(C(F)(F)F)cc(-c3ccccc3)nc2c1Cl	22.3	3.6	-3.7	-1.1	3.8	15.0	.
NC(c1csc(Nc2ccc(C(=O)c3ccccc3)cc2)n1)C1CCCCC1 (stereo unspecified)	.	56.8*	.	.	.	.	36.2
COC(=O)[C@]1(Cc2ccccc2)N[C@H](CN(C)C(=O)Nc2ccc(Cl)cc2)[C@@H]2C(=O)N(Cc3ccccc3)C(=O)[C@@H]21	.	10.8	.	.	.	.	.
Fc1ccc(Oc2nc(-c3ccccn3)nc3ccccc23)cc1	7.6	56.3*	-6.7	-0.2	.	20.1	42.2*
CC(C)(C)c1ccc(C(=O)NNc2cc(N3CCCCC3)nc(N3CCCCC3)n2)cc1	1.5	59.8*	-18.0	-0.2	-27.0	-3.1	35.9
COc1cc2[nH]c(=O)n3nc(-c4ccccc4)nc3c2cc1OC	-2.4	33.5	-15.8	0.6	-6.5	5.5	.
CCOC(=O)/C(=N\Nc1ccc(Cl)cc1)c1csc(Nc2ccccc2)n1	0.4	75.4*	1.8	0.1	-2.5	-8.1	68.8*
C[C@H]1C=C(C(=O)NCc2ccccc2)O[C@@H](OCc2ccc(CO)cc2)C1	1.4	8.6	.	0.1	3.2	.	.
COc1ccccc1NS(=O)(=O)c1ccc(Cl)c(NC(=O)c2sc3cc(Cl)ccc3c2Cl)c1	-2.0	22.6	-15.0	0.4	-3.8	10.4	.
COc1cc(/C=C/C(=O)OCC(=O)N2CCCCCC2)cc(OC)c1OC	.	-0.3	.	.	.	.	.
CN(C)CC(O)COC(c1ccccc1)c1ccccc1 (stereo unspecified)	14.5	25.3	-57.1	0.3	3.0	1.5	.
Fc1cccc(Cl)c1CSc1nnc2ccccn12	4.0	11.4	-1.1	-0.6	-1.1	-1.9	.
O=C(Cc1ccc(-n2c(=O)c3ccccc3n(Cc3ccccc3F)c2=O)cc1)NCC1CCCO1 (stereo unspecified)	4.2	.	-6.7	-0.9	-5.3	3.0	.
Cc1cc(N2CCOCC2)n2nc(C)c(-c3ccccc3)c2n1	1.4	59.9*	-8.6	-0.4	-2.1	-8.0	46.1*
COc1cc(C2c3cc4c(cc3OC(C)(N3CCCC3)C2C)OCO4)cc(OC)c1OC (stereo unspecified)	.	55.8*	.	.	.	.	55.6*
COc1ccc(CN(C)C(=O)CCl)cc1	21.4	43.6	-9.9	-0.5	-7.3	5.4	.
Cc1cc(NC(=O)CSc2nc(-c3cccs3)nc3ccccc23)no1	.	78.3*	.	.	.	.	72.6*
CCN(CC)CCNc1nc2cc(OC)c(OC)cc2c2nc(-c3ccccc3)nn12	-2.8	63.7*	-80.9	-0.9	1.1	15.8	46.2*
SMILES	Hck Nef HTS	TAG inh	MDM2 E3 inh	PERK inhibitor	PKD1 kinase inh	Rad51 HR inh	H9c2 TAG conf
Cc1cccc2c(N=Nc3ccc(S(=O)(=O)Nc4ccc(Cl)cc4)cc3[N+](=O)[O-])c(O)[nH]c12	-12.1	54.0*	-14.0	1.1	-1.1	17.3	51.0*
O=C(/C=C/c1ccccc1)Oc1cccc2cccnc12	-0.9	50.5*	-5.3	0.1	.	-9.8	-4.6
Cc1ccc(F)c(Oc2cc(NN3CCCCC3)c([N+](=O)[O-])cc2[N+](=O)[O-])c1	.	50.5*	.	.	.	.	7.0
COc1cc(-c2cc3nc(NCCOc4ccccc4)ccn3n2)cc(OC)c1OC	.	54.1*	.	.	.	.	49.0*
O=C(CN(CC1CCCO1)S(=O)(=O)c1ccc(S(=O)(=O)NC2CC2)cc1)Nc1ccccc1 (stereo unspecified)	1.0	51.1*	-14.8	-0.5	0.1	11.3	38.5
S=c1[nH]nc(-c2ccco2)n1/N=C/c1ccc(Cl)c(Cl)c1	4.5	.	-15.5	0.3	5.1	-9.4	.
Oc1ccc(Nc2nc(NCC3CCCO3)c3ccccc3n2)cc1 (stereo unspecified)	-1.7	50.3*	-16.1	-0.3	-1.1	-6.4	24.8
Cc1ccccc1NC(=O)CSc1nc(Nc2ccccc2)nc(N2CCOCC2)n1	0.4	53.7*	-1.7	0.0	-4.2	-7.0	46.1*
CC(C)(C)OC(=O)[C@H](Cc1ccccc1)NC(=O)c1ncn2c1c(=O)[nH]c1ccc(Br)cc12	.	64.8*	.	.	.	.	77.0*
O=C(CSc1nc2ccccc2n1CCc1ccccc1)N1CCOCC1	0.1	.	-3.9	-0.7	-5.4	1.8	.
Cc1ccc2nc(NC(=O)CN(C)S(=O)(=O)c3cccc4nsnc34)sc2c1	-10.6	70.8*	-18.4	0.3	-1.7	-5.1	65.0*
CC(=O)c1ccc(-c2cnc3c(NC=O)cc(-c4ccc(C(=O)NC5CC5)cc4)cn23)cc1	.	54.3*	.	.	.	.	51.5*
COc1ccc(-c2cnc3c(NC=O)cc(-c4cccc(NS(C)(=O)=O)c4)cn23)cc1OC	.	64.8*	.	.	.	.	58.4*
CC(=O)O[C@H]1C[C@@]2(C)[C@@H](C[C@@H](O)[C@H]3[C@@]4(C)CC[C@@H](O)[C@@H](C)[C@@H]4CC[C@@]32C)/C1=C(\CCC=C(C)C)C(=O)O	.	60.6*!	.	.	.	.	55.6*
CCCc1cc(=O)oc2c(CN3CCN(C)CC3)c(O)c(Cl)cc12	.	-21.3	-10.5	.	.	6.0	.
CSCCC(NS(=O)(=O)/C=C/c1ccccc1)C(=O)NCCc1ccc(S(N)(=O)=O)cc1 (stereo unspecified)	6.8	12.4	0.1	0.6	.	4.1	.
COc1cc(Nc2ncc3c(n2)CCN(C(=O)Nc2ccc(C(C)C)cc2)C3)cc(OC)c1OC	.	32.6	.	.	.	.	.
Cc1c(C(=O)OCC(=O)N(C)CC(=O)Nc2ccc(F)cc2)oc2ccccc12	.	-10.0	.	.	.	.	.

Screening results: PubChem BioAssay, several laboratories
